# Experimental data as given in paper PMC9653265 (Journal of medicinal chemistry, 2022).
# Experiments:
# [1] = test system: mouse middle cerebral artery occlusion (MCAO) model of ischemic stroke; conditions: mice, 1 mg/kg/day × 3 days, administered 4 h after onset of stroke; cited from earlier work
# [2] = test system: 45 receptors, channels, and transporters; assay: PDSP off-target binding screen at 45 receptors, channels and transporters; conditions: at 10 μM
# P2X7R = conditions: cited from earlier work
# mP2X4R = conditions: cited from earlier work
# hP2X1R = biological target: T1, hP2X1R (Homo sapiens, UniProt P51575); assay: cell-based; conditions: CHO-K1, read-out: hP2X1R % inhib.
# T1 sequence (P51575 1-399): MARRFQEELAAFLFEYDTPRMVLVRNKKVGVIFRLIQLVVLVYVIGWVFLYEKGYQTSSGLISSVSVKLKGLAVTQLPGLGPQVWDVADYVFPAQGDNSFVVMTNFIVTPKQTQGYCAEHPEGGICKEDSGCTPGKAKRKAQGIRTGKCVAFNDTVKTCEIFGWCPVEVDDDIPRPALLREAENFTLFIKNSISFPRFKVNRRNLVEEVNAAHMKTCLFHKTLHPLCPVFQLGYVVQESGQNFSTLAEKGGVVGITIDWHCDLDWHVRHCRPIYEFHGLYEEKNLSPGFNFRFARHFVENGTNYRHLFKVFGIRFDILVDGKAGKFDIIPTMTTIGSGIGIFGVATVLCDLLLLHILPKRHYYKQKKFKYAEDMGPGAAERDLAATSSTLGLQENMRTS
# [3] = test system: mouse middle cerebral artery occlusion (MCAO) model of ischemic stroke; assay: MCAO ischemic stroke model, cerebral infarct volume; format: in vivo
# [4] = test system: mouse middle cerebral artery occlusion (MCAO) model of ischemic stroke; assay: Open-field test after MCAO; format: in vivo; conditions: middle-aged mice after MCAO; vs vehicle; over 4 weeks
# Outline: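 The model used 60 min right MCAO in middle-aged male and female C57BL/6 mice. Test compound or PBS vehicle was infused by osmotic minipump for 3 days. Testing was at baseline and on post-MCAO days 2, 7, 14, 21 and 28. Mice started from a corner of a 16″ acrylic box and explored ~10 min. Total photobeam breaks and center-zone break percentage were recorded. This test preceded rotarod by 1 h. Data are mean ± S.D.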
# [5] = test system: mouse middle cerebral artery occlusion (MCAO) model of ischemic stroke; assay: Rotarod test after MCAO; format: in vivo; conditions: middle-aged mice after MCAO; 4–40 rpm, 5 min; over 4 weeks
# Outline: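 Middle-aged male and female C57BL/6 mice underwent 60 min right MCAO. They received test compound or PBS by osmotic minipump for 3 days. Rotarod was done at baseline and on post-MCAO days 2, 7, 14, 21 and 28, 1 h after open-field testing. The rod accelerated 4–40 rpm over 5 min. Each mouse had two trials 30 min apart, and mean latency to fall (s) was used. Data are mean ± S.D.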
# [6] = test system: mouse middle cerebral artery occlusion (MCAO) model of ischemic stroke; assay: Novel Object Recognition Task; format: in vivo; conditions: middle-aged mice, 4 weeks after MCAO; dose of 3 mg/kg; p < 0.05 vs Veh
# [7] = test system: primary human monocyte-derived macrophages; assay: Calcium influx assay on human monocyte-derived macrophages; format: cell-based; conditions: ATP 50 μM, 15 min pretreatment
# Outline: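 Monocytes came from fresh whole blood of healthy donors. They were matured 5–7 days in RPMI with GM-CSF (5 ng/mL), then seeded at 10^4 cells/dish for ≥24 h. Cells were loaded with Calbryte 590 AM for 60 min in HBSS/HEPES and washed. They were pretreated 15 min with test compound (0, 0.1, 0.3, 0.6, 1, 3 μM), then stimulated with ATP 50 μM. Confocal images were taken every 6 s for up to 4 min, and peak Ca2+ amplitude was quantified.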
# [8] = young adult male mice (8–12 weeks), doses of 1.5 and 3.0 mg/kg/day × 3 days continuous infusion (Alzet minipump), 3 days after stroke, vs Veh
# [9] = young adult male mice, 5 mg/kg/day × 3 days continuous infusion, 3 days after stroke, vs Veh
structure (smiles),measurement,setting,value
"O=C1CN=C(c2cccc(Br)c2)c2oc3ccccc3c2N1 [Compound 3, 5-(3-bromophenyl)-1,3-dihydro-2H-benzofuro[3,2-e][1,4]diazepin-2-one]",stroke infarct size,[1],reduced
"O=C1CC(=O)N(c2cccc(-c3noc(=S)[n-]3)c2)c2ccc3ccccc3c2N1.[Na+] [Compound 5, 5-(3-(5-Thioxo-4,5-dihydro-1,2,4-oxadiazol-3-yl)phenyl)-1,5-dihydro-2H-naphtho[1,2-b][1,4]diazepine-2,4(3H)-dione]","off-target binding at 45 receptors, channels, and transporters",[2],no significant interactions
same,activity at the P2X7R,P2X7R,inactive
same,potency in blocking mP2X4R effects in vitro compared with hP2X4R,mP2X4R,as potent
"CCN(CC)CC.O=C1CC(=O)N(c2cccc(-c3noc(=S)[nH]3)c2)c2cc(Br)c3ccccc3c2N1 [Compound 21d, 7-Bromo-5-(3-(5-thioxo-4,5-dihydro-1,2,4-oxadiazol-3-yl)-phenyl)-1,5-dihydro-2H-naphtho[1,2-b][1,4]diazepine-2,4(3H)-dione]","off-target binding at 45 receptors, channels, and transporters",[2],no significant interactions
"CC(=O)NCc1ccc2ccc3c(c2c1)NC(=O)CC(=O)N3c1cccc(-c2noc(=S)[nH]2)c1 [Compound 21i, N-((2,4-Dioxo-5-(3-(5-thioxo-4,5-dihydro-1,2,4-oxadiazol-3-yl)-phenyl)-2,3,4,5-tetrahydro-1H-naphtho[1,2-b][1,4]diazepin-10-yl)-methyl)acetamide]",inhibition at 30 µM,hP2X1R,≤ 31%
"CCN(CC)CC.O=C1CC(=O)N(c2ccnc(-c3noc(=S)[nH]3)c2)c2ccc3ccccc3c2N1 [Compound 21u, 5-(2-(5-Thioxo-4,5-dihydro-1,2,4-oxadiazol-3-yl)pyridin-4-yl)-1,5-dihydro-2H-naphtho[1,2-b][1,4]diazepine-2,4(3H)-dione]",effective dose in murine MCAO ischemic stroke model,[3]; neuroprotective and neuro-rehabilitative properties,1.5 mg/kg
same,cortical infarct volume,[3]; [8],significantly reduced
same,total hemispheric infarct volume,[3]; [8],significantly reduced
same,"total exploratory behavior (total beam breaks, open-field task)",[4],did not show any differences
same,motor coordination and balance (rotarod),[5],did not improve
same,learning and memory function (NORT),[6],significant retention of memory
same,inhibition of ATP-induced increase in calcium influx,[7]; HMDM of healthy subjects,dose-dependent (0–3 μM) inhibition
same,doses giving a significant decrease of the peak Ca2+ amplitude,[7]; vs ATP only,≥ 0.6 µM
"O=C1CC(=O)N(c2cccc(-c3noc(=S)[nH]3)n2)c2ccc3ccccc3c2N1 [Compound 21v, 5-(6-(5-Thioxo-4,5-dihydro-1,2,4-oxadiazol-3-yl)pyridin-2-yl)-1,5-dihydro-2H-naphtho[1,2-b][1,4]diazepine-2,4(3H)-dione]",inhibition at 30 µM,hP2X1R,≤ 31%
Cc1ccc2c3c(ccc2c1)N(c1cccc(-c2noc(=S)[n-]2)c1)C(=O)CC(=O)N3.[Na+] [Compound 22c],"off-target binding at 45 receptors, channels, and transporters",[2],no significant interactions
same,cortical infarct volume,[3]; [9],not significant
same,striatal infarct volume,[3]; [9],not significant
same,total hemispheric infarct volume,[3]; [9],moderate but significant decrease
